This data set is described as follows: Toxicity liver stage against HepG2, at 10uM. Type of data set: cell-based. The conditions noted are these: human, HepG2-A16-CD81EGFP cells; read-out: INHIBITION
Further details: test concentration 10 uM, cell line HepG2-A16-CD81EGFP. In short, it runs like this: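 Uninfected HepG2-A16-CD81EGFP cells, 3 × 10^3 per well, 1536-well, plated on prespotted compound at 10 μM final, parasite-free screening media added to match infected plates; puromycin 10 μM positive, DMSO 0.5% negative; run in parallel with 48 h PbLuc assay at 37 °C, 5% CO2; viability by CellTiter-Glo luminescence, normalized to controls.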
For the molecule `CC(N1CCN(C(=O)NCc2cccc(C#N)c2)CC1)C(F)(F)F` (stereo unspecified), the cytotoxicity at 10 µM is 6.31%.

Regarding `O=C(N[C@@H]1CCN(Cc2cc3ccccc3s2)C[C@H]1O)c1cccnc1`, the cytotoxicity at 10 µM was -7.57%.

As for `Cc1ccoc1C(=O)NC1CCN(Cc2ccccc2F)CC1`, the cytotoxicity at 10 µM is -14.1%.

Turning to `COC(=O)CNC(=O)c1ccc(OC2CCN(S(C)(=O)=O)CC2)c(Cl)c1`, the cytotoxicity at 10 µM is -4.52%.

As for `COCc1nc(N(C)CCSc2ccccc2)c2cnn(C)c2n1`, the cytotoxicity at 10 µM amounted to 1.98%.

Take `CC(C)c1nn(C)cc1CNCc1cccnc1N(C)C`: the cytotoxicity at 10 µM is -1.96%.

`NCc1n[nH]c(-c2ccc(Br)cc2)n1`: the cytotoxicity at 10 µM is 19.7%.

For the molecule `c1cc(CN2C[C@H](OCC3CCOCC3)[C@H]3COC[C@H]32)co1`, the cytotoxicity at 10 µM was -4.8%.

For `CCc1c(C)nc2cc(C3CCN(Cc4cccnc4)C3)nn2c1O` (stereo unspecified), the cytotoxicity at 10 µM is -25.4%.

As to `Cc1cc(C)n(C2CCCN(C(=O)Cc3csc(C)n3)C2)n1` (stereo unspecified), the cytotoxicity at 10 µM is -10.4%.

Regarding `CN1CCN(Cc2ccccc2CNC(=O)c2ccc(Cl)cc2F)CC1`, the cytotoxicity at 10 µM worked out at 15.5%.

As to `COc1ccc(C(=O)N2CCCC(NC(=O)C(C)C)C2)c(O)c1` (stereo unspecified), the cytotoxicity at 10 µM is 0.301%.

For `CC(=O)NC1CCCN(C(=O)Nc2nnc(C(C)C)s2)C1` (stereo unspecified), the cytotoxicity at 10 µM came out at 12.6%.

`CCn1ccnc1CN1CCCC1c1c(C)nn(C)c1OC` (stereo unspecified): the cytotoxicity at 10 µM was -0.386%.

Take `O=C(c1ccc(CN2CCCCC2)cc1)N1Cc2cnn(CCO)c2C1`: the cytotoxicity at 10 µM was 12.6%.

As for `CCCC(=O)N1CCCN(C(=O)Nc2ccc(C)s2)CC1`, the cytotoxicity at 10 µM was -1.24%.

On to `O=C(c1ccoc1)N1CC[C@@H](N2CCOCC2)[C@@H]1Cc1ccccc1`, for which the cytotoxicity at 10 µM was -82%.

`Cc1noc(C)c1C(=O)N1CCCCC1c1cc(C)n2ccnc2n1` (stereo unspecified): the cytotoxicity at 10 µM amounted to 15.8%.

Take `O=C(Nc1ccc(Cl)cn1)c1cncc(C2CCNCC2)n1`: the cytotoxicity at 10 µM is -13.5%.

With `Cc1ocnc1C(=O)N(C)[C@@H]1CCC[C@@H](N2CCCC2)[C@@H]1O`, the cytotoxicity at 10 µM is -3.7%.

For `Cc1[nH]n(-c2ccccc2)c2nnc(N)c1-2`, the cytotoxicity at 10 µM came out at 12.4%.

For `Cc1nn(C)c(N(C)C)c1CNCc1ccc(OCC(N)=O)cc1`, the cytotoxicity at 10 µM turned out to be 1.25%.

Turning to `CCOCC(O)CN1CCN(C(=O)c2cc(C)ccc2F)CC1` (stereo unspecified), the cytotoxicity at 10 µM is 5.71%.

With `CCc1[nH]c2c(CNc3nccc(N)n3)cc(C)cc2c1C`, the cytotoxicity at 10 µM came out at 3.4%.

Consider `CCC(CNC1CCN(C(C)=O)CC1)Oc1ccccc1Cl` (stereo unspecified), for which the cytotoxicity at 10 µM was -13.4%.

In the case of `Cc1noc(COCC(=O)N2CCCC(c3nccs3)C2)n1` (stereo unspecified), the cytotoxicity at 10 µM turned out to be 0.172%.

With `CC(C)N(CC(N)=O)C(=O)c1cnc(-c2ccc3c(c2)OCO3)s1`, the cytotoxicity at 10 µM was -5.92%.

Take `Cc1noc(C)c1CNCC1COCc2c(-c3ccsc3)nnn2C1` (stereo unspecified): the cytotoxicity at 10 µM came out at 5.74%.

Take `C=C(C)COc1cccc(C(=O)N(CC)Cc2noc(C)n2)c1`: the cytotoxicity at 10 µM was -4.15%.

In the case of `NCCO[C@H]1C[C@@H](O)C12CCN(Cc1c(F)cccc1F)CC2`, the cytotoxicity at 10 µM was -20%.

Take `Cc1nccc(N[C@H]2CN(CC(C)(C)N3CCOCC3)C[C@@H]2C2CC2)n1`: the cytotoxicity at 10 µM was found to be 3.03%.

`C[C@@H]1CN(C(=O)C2CCS(=O)(=O)CC2)C[C@]1(C)O`: the cytotoxicity at 10 µM is -4.11%.

On to `Cc1ccc(C2(CN(C)Cc3c(C)nn(C)c3C)CCNCC2)nc1`, for which the cytotoxicity at 10 µM is -0.44%.

As for `CC(=O)N(C)c1nc(CN2CCCC2Cn2cncn2)cs1` (stereo unspecified), the cytotoxicity at 10 µM was -1.01%.

Turning to `Cc1ccc(CCN2C(=O)CC[C@H]3CN(Cc4cnn(C)c4)CC[C@H]32)o1`, the cytotoxicity at 10 µM was -2.19%.

As for `Cc1ccccc1-n1cnnc1SCCOCC1CCCO1` (stereo unspecified), the cytotoxicity at 10 µM was -3.73%.

Consider `CC(O)CN1CCN(Cc2cccc(C(=O)N3CCCCC3)c2)CC1` (stereo unspecified), for which the cytotoxicity at 10 µM is -4.83%.

As for `CCc1nc(C)c(C(=O)N2C[C@@H]3CC[C@H]2CN(S(=O)(=O)N(C)C)C3)s1`, the cytotoxicity at 10 µM came out at 25%.

Take `CCc1nc(C2CCCN2C(=O)c2ccc(=O)n(CC)n2)no1` (stereo unspecified): the cytotoxicity at 10 µM was determined as 2.72%.

Turning to `CC(C)c1noc(CCCC(=O)N2CCN(Cc3ccncc3)CC2)n1`, the cytotoxicity at 10 µM was -6.59%.

As for `NC(=O)CN(Cc1ccc(Br)cc1)C(=O)c1ccncc1`, the cytotoxicity at 10 µM was determined as 4.16%.

On to `Cc1nn(C)c(N2CCOCC2)c1CNC(C(N)=O)c1ccccc1` (stereo unspecified), for which the cytotoxicity at 10 µM is -6.86%.

Take `CNS(=O)(=O)c1ccc(CN2CCC(c3ccncc3)CC2)cc1`: the cytotoxicity at 10 µM came to 10%.

For the molecule `COc1cc2[nH]c(=O)c(CN3CCCC(CO)C3)cc2c(OC)c1OC` (stereo unspecified), the cytotoxicity at 10 µM is -11.7%.

As for `Cc1ccc(N2CCC3(CCN(Cc4csc(C)n4)C3=O)C2)nn1` (stereo unspecified), the cytotoxicity at 10 µM was -111%.

As for `CC(=O)N1CCCC2(CCN(Cc3ccc(Cl)c(C(F)(F)F)c3)C2)C1` (stereo unspecified), the cytotoxicity at 10 µM came out at 11.9%.

For `O=C(N[C@@H]1CCNC[C@H]1O)c1ccccc1OC(F)(F)C(F)F`, the cytotoxicity at 10 µM was -3.28%.

For the molecule `CNc1cc(C)nc(-c2cc(NCCO)nc3[nH]ccc23)n1`, the cytotoxicity at 10 µM came to 5.85%.

For `CCN1CC2(CC1=O)CN(C(C)=O)CCN(C(=O)c1ccco1)C2` (stereo unspecified), the cytotoxicity at 10 µM was -8.92%.

Turning to `O=C(NCCNc1ccc(C(F)(F)F)cn1)c1ccc(Br)cc1F`, the cytotoxicity at 10 µM is 7.15%.

For the molecule `O=C(NCC1CCOC1)c1csc(-c2ccccc2)n1` (stereo unspecified), the cytotoxicity at 10 µM is -0.755%.

Turning to `O=C(Cc1cccnc1)N1CC(Cc2nccc3cc[nH]c23)C1`, the cytotoxicity at 10 µM is 4.87%.

For `Cc1noc(C)c1CN(C)C(=O)c1ccc(NC2CC2)nc1`, the cytotoxicity at 10 µM was -4.94%.

For `Cc1nn(C2CCS(=O)(=O)C2)c(O)c1Cc1ccccc1Cl` (stereo unspecified), the cytotoxicity at 10 µM is -45.7%.

Consider `CCC[C@@H]1CN(Cc2cc(C#N)n(C)c2C)C[C@H]1NS(C)(=O)=O`, for which the cytotoxicity at 10 µM was -132%.

In the case of `Cc1nc(N2C[C@@H](CN3CCCN(C)CC3)[C@@H](CO)C2)c2sccc2n1`, the cytotoxicity at 10 µM was -8.64%.

Take `Cc1n[nH]c(C)c1C1CCCN1C(=O)NCC(=O)Nc1ccccc1` (stereo unspecified): the cytotoxicity at 10 µM was found to be 4.23%.

In the case of `Cc1n[nH]c(C)c1CCC(=O)NCC1CCCN(C2CCCC2)C1` (stereo unspecified), the cytotoxicity at 10 µM is -6.32%.

`NC(=O)c1ccc(OCCC(=O)NC2CCc3c(F)cccc32)cc1` (stereo unspecified): the cytotoxicity at 10 µM is 2.02%.

For the molecule `O=C1NCCCCC1NC(=O)N1CCCc2cc(F)ccc21` (stereo unspecified), the cytotoxicity at 10 µM was -4.53%.

Turning to `c1ccc(Cn2cc3c(n2)C(COCC2CC2)OCC3)nc1` (stereo unspecified), the cytotoxicity at 10 µM was -6.63%.

Consider `Cc1cccc(C(C(=O)NC(C)(C)CN2CCCC2)N(C)C)c1` (stereo unspecified), for which the cytotoxicity at 10 µM was -3.73%.

For the molecule `CCC(CO)N(Cc1ccco1)C(=O)c1ccc(F)cc1Cl` (stereo unspecified), the cytotoxicity at 10 µM was -0.247%.

For the molecule `Cc1cccc(OCCC(=O)N(C)CCC#N)c1C`, the cytotoxicity at 10 µM came to 0.666%.

As for `c1ccc(-c2nnn3c2COC(CNCC2CC2)C3)cc1` (stereo unspecified), the cytotoxicity at 10 µM is -77.8%.

Take `O=C(C1CC1)N1C[C@H]2CCCN(S(=O)(=O)c3ccc4c(c3)CCC4)[C@H]2C1`: the cytotoxicity at 10 µM turned out to be 8.52%.

With `Cc1ccccc1CNc1nc(O)cc(C2CC(=O)N(C)C2)n1` (stereo unspecified), the cytotoxicity at 10 µM is -0.336%.

On to `c1cnn(CC2CCCCN2Cc2nc(-c3ccsc3)no2)c1` (stereo unspecified), for which the cytotoxicity at 10 µM was -12.2%.

In the case of `Cc1nonc1OCCNC(=O)COc1ccc(Cl)cc1Cl`, the cytotoxicity at 10 µM was determined as 3.95%.

`Cc1ccc(C(=O)N2CCCC(CNS(C)(=O)=O)C2)o1` (stereo unspecified): the cytotoxicity at 10 µM is -16%.

As to `O=C(NCCn1ccnc1)c1cc(F)cc(Br)c1`, the cytotoxicity at 10 µM was -1.62%.

As to `CC(O)CN1CCC(CN(C)Cc2cccc(C(=O)N(C)C)c2)CC1` (stereo unspecified), the cytotoxicity at 10 µM is -5.74%.

As to `O=C(C1CCC1)N1CCO[C@@H]2CNC[C@@H]21`, the cytotoxicity at 10 µM was 1.44%.

As to `COCc1nc(C(=O)NS(=O)(=O)c2cc(F)ccc2F)cs1`, the cytotoxicity at 10 µM is -2.22%.

`Cc1noc([C@@]23CCO[C@@H]2CCN(C(=O)CCC(C)C)C3)n1`: the cytotoxicity at 10 µM amounted to 10.3%.

Turning to `CN(Cc1ccncc1)C(=O)NC1CCS(=O)(=O)C1` (stereo unspecified), the cytotoxicity at 10 µM is -2.94%.

On to `Cc1nc(C)n(CC2CN(CCn3cccn3)CCO2)n1` (stereo unspecified), for which the cytotoxicity at 10 µM was -0.665%.

Take `Cc1nn(C(C)(C)C)c(C)c1C(=O)NCC1(C(N)=O)CCOCC1`: the cytotoxicity at 10 µM came out at 3.28%.

Regarding `Cc1ccc(CN2CC[C@@H](NC(=O)c3cccnc3)[C@H](O)C2)s1`, the cytotoxicity at 10 µM is -2.68%.

Regarding `Cc1ncsc1C(=O)NCC1SCCc2ccccc21` (stereo unspecified), the cytotoxicity at 10 µM is -8.21%.

In the case of `CCc1ncc2c(n1)CN(Cc1nnc(CC)o1)CC2`, the cytotoxicity at 10 µM was -8.8%.

Regarding `O=C(NC1CC1)c1ccn(COc2c(Cl)cccc2Cl)n1`, the cytotoxicity at 10 µM turned out to be 7.36%.

`CCCNC(=O)c1cc2c(nc1O)CCC(C)C2` (stereo unspecified): the cytotoxicity at 10 µM was found to be 0.717%.

For `O=C(CCN1CCCC1C1CCCCC1)N1CCc2sccc2C1` (stereo unspecified), the cytotoxicity at 10 µM was -11%.

With `Cc1ncsc1C(=O)NCc1cccs1`, the cytotoxicity at 10 µM was -1.89%.

In the case of `CCC(C)NC(=O)N1CCCn2cnc(CO)c2C1` (stereo unspecified), the cytotoxicity at 10 µM is -9.35%.

As to `CCC(=O)Nc1ccc(C(C)NC(=O)COCCOC)cc1` (stereo unspecified), the cytotoxicity at 10 µM was -7.71%.

Consider `CN1CCC(N2CC[C@@H]3[C@@H](CCC(=O)N3CCC3=CCCCC3)C2)CC1`, for which the cytotoxicity at 10 µM was -6.53%.

Consider `CCN(Cc1nc(Cc2ccccc2)no1)C1CC1`, for which the cytotoxicity at 10 µM was found to be 6.26%.

On to `COc1ccc(OC2CCN(C(=O)c3ccc(C(C)=O)s3)CC2)cc1`, for which the cytotoxicity at 10 µM turned out to be 3.58%.

`Cc1cnc(N2C[C@@H]3[C@@H](C2)OCC(=O)N3CC(C)C)nc1`: the cytotoxicity at 10 µM is -0.173%.

With `COCCCN1CCCC12CCN(c1ncccn1)CC2`, the cytotoxicity at 10 µM was 2.87%.

On to `O=C(NCc1cccc2cccnc12)N1CCC(n2cncn2)CC1`, for which the cytotoxicity at 10 µM stood at 0.722%.

On to `CCn1nccc1CNC(=O)C1CCCO1` (stereo unspecified), for which the cytotoxicity at 10 µM was -2.21%.

As for `CC(=O)c1cc(CC(=O)N2CCN(S(=O)(=O)c3ccccc3)CC2)cs1`, the cytotoxicity at 10 µM is -0.943%.

Consider `CN(C)CCNc1cc(-c2ncccc2O)c2cc[nH]c2n1`, for which the cytotoxicity at 10 µM was found to be 7.28%.

(Values after ChEMBL document CHEMBL4513216, “Probing the Open Global Health Chemical Diversity Library for Multistage-Active Starting Points for Next-Generation Antimalarials” (ACS Infect Dis, 2020).)
